The text below walks through data of paper PMC7649109 (International Journal for Parasitology: Drugs and Drug …, 2020).

One data set has as its system T. brucei S427WT. The data set is described as follows: resazurin viability assay, T. brucei s427 wild-type bloodstream forms. In kind it is cell-based. Conditions: Trypanosoma brucei. An outline of the steps: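 Bloodstream forms grown in complete HMI-9 with 10% fetal bovine serum at 37 °C/5% CO2. 2 × 10^4 cells/well were exposed for 48 h to 23 doubling dilutions of the test compound or extract, with no-drug controls and 1% (v/v) DMSO per well. Resazurin was then added for a further 24 h. EC50 is the mean ± SEM of at least 3 independent determinations.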
On the technique in general: The colour change of resazurin is a common sign of viable cells or microbes.

The next data set concerns T. brucei B48. Put plainly: resazurin viability assay, multi-drug resistant T. brucei B48. It is filed as cell-based, Trypanosoma brucei. Conditions: for R. F (Resistance factor): Table 1; for R. F (Resistance factor) / RF (Resistance factor): B48 versus s427 WT; for RF (Resistance factor): Table 5; for EC50: Trypanosoma brucei. An outline of the steps: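 s427 wild-type and B48 T. b. brucei bloodstream forms cultured in HMI-9 with 10% FBS at 37 °C/5% CO2. Wells of 2 × 10^4 cells received 23 doubling dilutions (1% v/v DMSO) plus no-drug controls for 48 h, followed by resazurin and 24 h more incubation. EC50 from ≥3 independent determinations. […]; unpaired two-tailed t-test versus s427.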

In data set [1] the test system is Trypanosoma congolense 6C3. The data set is described as follows: resazurin viability assay, diminazene-resistant T. congolense clone 6C3. It is filed as cell-based. Conditions: for RF (Resistance factor): Table 6; for EC50: Trypanosoma congolense, T. congolense 6C3. An outline of the steps:
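IL3000 and diminazene-resistant 6C3 T. congolense bloodstream forms grown in MEM base with 10% goat serum, 14 μL/L β-mercaptoethanol, glutamine and antibiotics at 34 °C/5% CO2. 5 × 10^4 cells/well exposed to 23 doubling dilutions (1% v/v DMSO) plus no-drug controls for 48 h, then resazurin for a further 24 h. EC50 from ≥3 independent determinations. RF = […]; unpaired two-tailed t-test versus IL3000.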

The next data set concerns RAW 246.7 cell line. Put plainly: cytotoxicity, resazurin assay on RAW 246.7 cell line. It is filed as cell-based, murine.
Assay in data set [2]: as above
It is filed as cell-based, murine. Conditions: mouse, RAW 264.7 macrophage cells (also printed RAW 246.7).

Data set [3] relates to Trypanosoma congolense IL3000. Put plainly: resazurin viability assay, T. congolense IL3000 bloodstream forms. It is filed as cell-based. An outline of the steps: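 Bloodstream-form parasites were grown in MEM base with 10% goat serum, 14 μL/L β-mercaptoethanol, glutamine and antibiotics at 34 °C/5% CO2. Cells at 5 × 10^4/well were exposed to 23 doubling dilutions plus no-drug controls, with DMSO held at 1% (v/v) per well, for 48 h. Resazurin was then added for a further 24 h. EC50 is the mean ± SEM of ≥3 independent determinations.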

A short description of data set [4]: cytotoxicity, resazurin assay on U937 cell line. Conditions: human, U937 cells. It is filed as cell-based, human.
The subject of another data set is U937 cell line. Put plainly: cytotoxicity, resazurin assay on U937 cell line. It is filed as cell-based, human.
[5] abbreviates: read-out: EC50, AVG ± SEM, Table 5, purified compounds, T. b. brucei s427 WT, n = 3.
Where [6] appears, read: read-out: EC50, AVG ± SEM, Table 5, purified compounds, T. b. brucei B48, n = 3.
[7] abbreviates: read-out: EC50, AVG ± SEM, Table 6, purified compounds, n = 3.
Where [8] appears, read: read-out: EC50, AVG ± SEM, Table 2, control, footnote b: EC50 in μM.

Structures are written as SMILES. Values joined by “and” are separate entries in the source; they are usually repeats but may differ in a detail not shown here. Equal values may be shown once. Read-outs that look alike come from different tables or passages of the source.

In general, EC50 refers to the concentration that produces a half-maximal response. As for `N=C(N)c1ccc(OCCCCCOc2ccc(C(=N)N)cc2)cc1` [Pentamidine], the EC50 with T. brucei S427WT (read-out: EC50, AVG ± SEM, Table 1, control, footnote b: EC50 in μM, T. brucei s427 WT) was determined as 0.0031 ± 0.0003 µM; in the data set with T. brucei S427WT (setting [5]), 0.0034 ± 0.0004 µM; in the data set on T. brucei B48 (read-out: EC50, AVG ± SEM, Table 1, control, footnote b: EC50 in μM, T. brucei B48) it was 0.482 ± 0.02 µM; with T. brucei B48 (setting [6]), 0.493 ± 0.04 µM. The results for the “R. F (Resistance factor)” value in the data set with T. brucei B48 and in the data set with T. brucei B48 (listed as pentamidine) were 157.84 and 158, respectively. Also, the entries for the “RF (Resistance factor)” value in the data set on T. brucei B48 and with T. brucei B48 (listed as pentamidine) were 144.08 and 144, respectively.

For `C=CC(C)(C)c1c(O)cc2c(c1O)C(=O)C[C@@H](c1ccc(O)cc1)O2` [Compound 2, 6-(1,1-dimethylallyl)naringenin], the EC50 with T. brucei S427WT (setting [5]) is 2.24 µg/mL and 6.58 µM; in data set [1] (setting [7]) it was 5.69 µg/mL and 16.7 µM; in data set [3] (setting [7]), 7.35 µg/mL and 21.6 µM; in the data set on T. brucei B48 (setting [6]), 2.28 µg/mL and 6.69 µM. The “RF (Resistance factor)” value in data set [1] (6C3 versus IL3000) amounted to 0.77; in the data set with T. brucei B48, 1.02. The “Selectivity Index (SI) Tbb427 WT” value in the data set on RAW 246.7 cell line (EC50 (RAW 246.7)/EC50 (T. b. brucei 427 WT)) is given as 35.7; in the data set on U937 cell line (EC50 (U937)/EC50 (T. b. brucei 427 WT)) it was 22.8. The “Selectivity Index (SI) TcoIL3000” value with RAW 246.7 cell line (EC50 (RAW 246.7)/EC50 (T. congolense IL3000)) turned out to be 14.0; in the data set with U937 cell line (EC50 (U937)/EC50 (T. congolense IL3000)) it was 9.0. Moreover, the EC50 at 24 h in data set [2] is 79.9 µg/mL and 235 µM; in data set [4], 51.2 µg/mL and 150 µM.

Regarding `N=C(N)c1ccc(/N=N/Nc2ccc(C(=N)N)cc2)cc1` [Diminazene], the “R. F (Resistance factor)” value in data set [1] (Table 2, 6C3 versus IL3000) is reported as 7.75. For the same compound, the “RF (Resistance factor)” value came out at 9.81 in data set [1] (6C3 versus IL3000) and 9.8 in data set [1] (6C3 versus IL3000, listed as diminazene). Besides, the EC50 in data set [1] (setting [8]) is 1.51 ± 0.09 µM; in data set [1] (setting [7]) it was 1.45 ± 0.04 µM; in data set [3] (setting [8]), 0.2 ± 0.03 µM; in data set [3] (setting [7]), 0.15 ± 0.03 µM.
